Assay results published in ChEMBL document CHEMBL2375313, “Synthesis, in vitro antitumor evaluation and DNA-binding study of novel tetrahydroquinolines and some derived tricyclic and tetracyclic ring systems” (Eur J Med Chem, 2013).

How the values were obtained:
Type in all cases: functional
SK-MEL-2 = assay: Cytotoxicity against human SK-MEL-2 cells assessed as growth inhibition at 10 uM after 48 hrs by sulphorhodamine B assay; details: SK-MEL-2, 48 h, read-out: GI
Summary of the method: (§1)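 NCI-60 one-dose screen per the NCI Drug Evaluation Branch protocol. Cells given a single 10 µM concentration with 48 h continuous exposure. Growth estimated by sulphorhodamine B protein assay. Result expressed as percentage growth inhibition relative to untreated growth.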

A498 = assay: Cytotoxicity against human A498 cells assessed as growth inhibition at 10 uM after 48 hrs by sulphorhodamine B assay; details: A498, 48 h, read-out: GI; summary of the method: as §1
RXF 393 = assay: Cytotoxicity against human RXF393 cells assessed as growth inhibition at 10 uM after 48 hrs by sulphorhodamine B assay; details: RXF 393, 48 h, read-out: GI; summary of the method: as §1
M14 = assay: Cytotoxicity against human M14 cells assessed as growth inhibition at 10 uM after 48 hrs by sulphorhodamine B assay; details: M14, 48 h, read-out: GI; summary of the method: as §1
SR = assay: Cytotoxicity against human SR cells assessed as growth inhibition at 10 uM after 48 hrs by sulphorhodamine B assay; details: read-out: GI; summary of the method: as §1
T47D = assay: Cytotoxicity against human T47D cells assessed as growth inhibition at 10 uM after 48 hrs by sulphorhodamine B assay; details: read-out: GI; summary of the method: as §1
[1] = Cytotoxicity against human EKVX cells assessed as growth inhibition at 10 uM after 48 hrs by sulphorhodamine B assay; details: read-out: GI; summary of the method: as §1
HCT-116 = assay: Cytotoxicity against human HCT116 cells assessed as growth inhibition at 10 uM after 48 hrs by sulphorhodamine B assay; details: HCT-116, 48 h, read-out: GI; summary of the method: as §1
SF-295 = assay: Cytotoxicity against human SF295 cells assessed as growth inhibition at 10 uM after 48 hrs by sulphorhodamine B assay; details: SF-295, 48 h, read-out: GI; summary of the method: as §1
UO-31 = assay: Cytotoxicity against human UO31 cells assessed as growth inhibition at 10 uM after 48 hrs by sulphorhodamine B assay; details: UO-31, 48 h, read-out: GI; summary of the method: as §1
IGROV-1 = assay: Cytotoxicity against human IGROV1 cells assessed as growth inhibition at 10 uM after 48 hrs by sulphorhodamine B assay; details: IGROV-1, 48 h, read-out: GI; summary of the method: as §1
[2] = Cytotoxicity against human CNS cancer cells after 48 hrs by sulphorhodamine B assay; details: Cancer cell lines
[3] = Cytotoxicity against human prostate cancer cells after 48 hrs by sulphorhodamine B assay; details: Cancer cell lines
[4] = Cytotoxicity against human melanoma cells after 48 hrs by sulphorhodamine B assay; details: Melanoma cell
[5] = Cytotoxicity against human colon cancer cells after 48 hrs by sulphorhodamine B assay; details: Cancer cell lines
[6] = Cytotoxicity against human renal cancer cells after 48 hrs by sulphorhodamine B assay; details: Cancer cell lines
[7] = Cytotoxicity against human breast cancer cells after 48 hrs by sulphorhodamine B assay; details: Cancer cell lines
[8] = Cytotoxicity against human ovarian cancer cells after 48 hrs by sulphorhodamine B assay; details: Cancer cell lines
[9] = Cytotoxicity against human leukemia cells after 48 hrs by sulphorhodamine B assay; details: Leukemia cell
[10] = Cytotoxicity against human non-small cell lung cancer cells after 48 hrs by sulphorhodamine B assay; details: Cancer cell lines
[11] = read-out: LC50 (the source's name)

Question: What does the source list for `CCSc1nc(N)c2c(-c3ccc(Cl)cc3)c3c(nc2n1)C(C)CCC3` (centres undefined)?
Answer: inhibition of growth at 10 µM (SK-MEL-2): < 10%; inhibition of growth at 10 µM (A498): 21.7%; inhibition of growth at 10 µM (RXF 393): 26.6%; inhibition of growth at 10 µM (M14): < 10%; inhibition of growth at 10 µM (SR): 37.9%; inhibition of growth at 10 µM (T47D): 39.5%; inhibition of growth at 10 µM [1]: 12.3%; inhibition of growth at 10 µM (HCT-116): 18.8%; inhibition of growth at 10 µM (SF-295): < 10%; inhibition of growth at 10 µM (UO-31): 59%; inhibition of growth at 10 µM (IGROV-1): 39%

Question: With `CC1CCCc2c1nc1nc(SCC(=O)c3ccccc3)nc(N)c1c2-c1ccc(Cl)cc1` (centres undefined) as the compound, how does the inhibition of growth at 10 µM (SK-MEL-2) read?
Answer: Its inhibition of growth at 10 µM is 14.5%.

Question: What about the inhibition of growth at 10 µM (A498) of the same compound?
Answer: The inhibition of growth at 10 µM was 21.2%.

Question: And the inhibition of growth at 10 µM (RXF 393)?
Answer: Its inhibition of growth at 10 µM is 62.2%.

Question: And the GI50 [2]?
Answer: Its GI50 is 62.3 µM.

Question: What about the LC50 [2] of the same compound?
Answer: Its LC50 is over 100 µM.

Question: And the TGI [2]?
Answer: Its TGI is 84.1 µM.

Question: What about the inhibition of growth at 10 µM (M14) of the same compound?
Answer: The inhibition of growth at 10 µM was 35%.

Question: What about the GI50 [3] of the same compound?
Answer: Its GI50 is 75.5 µM.

Question: And the LC50 [3]?
Answer: Its LC50 is over 100 µM.

Question: And the TGI [3]?
Answer: Its TGI is over 100 µM.

Question: And the GI50 [4]?
Answer: The GI50 was 58 µM.

Question: What about the TGI [4] of the same compound?
Answer: Its TGI is over 100 µM.

Question: What about the CC50 [4, 11] of the same compound?
Answer: The CC50 was over 100 µM.

Question: And the GI50 [5]?
Answer: Its GI50 is over 100 µM.

Question: And the TGI [5]?
Answer: Its TGI is 86.5 µM.

Question: And the CC50 [5, 11]?
Answer: Its CC50 is over 100 µM.

Question: What about the GI50 [6] of the same compound?
Answer: The GI50 was 51.8 µM.

Question: What about the LC50 [6] of the same compound?
Answer: Its LC50 is over 100 µM.

Question: And the TGI [6]?
Answer: The TGI was over 100 µM.

Question: What about the inhibition of growth at 10 µM (SR) of the same compound?
Answer: Its inhibition of growth at 10 µM is under 10%.

Question: And the inhibition of growth at 10 µM (T47D)?
Answer: The inhibition of growth at 10 µM was 72.6%.

Question: And the GI50 [7]?
Answer: Its GI50 is 79.3 µM.

Question: And the TGI [7]?
Answer: The TGI was 89.6 µM.

Question: And the CC50 [7, 11]?
Answer: Its CC50 is over 100 µM.

Question: What about the GI50 [8] of the same compound?
Answer: Its GI50 is 80.6 µM.

Question: What about the TGI [8] of the same compound?
Answer: The TGI was 95.5 µM.

Question: What about the CC50 [8, 11] of the same compound?
Answer: The CC50 was over 100 µM.

Question: What about the inhibition of growth at 10 µM [1] of the same compound?
Answer: Its inhibition of growth at 10 µM is 26.7%.

Question: What about the inhibition of growth at 10 µM (HCT-116) of the same compound?
Answer: The inhibition of growth at 10 µM was 38.4%.

Question: What about the GI50 [9] of the same compound?
Answer: Its GI50 is 34.7 µM.

Question: And the LC50 [9]?
Answer: The LC50 was 93.3 µM.

Question: And the TGI [9]?
Answer: Its TGI is 65.1 µM.

Question: And the inhibition of growth at 10 µM (SF-295)?
Answer: Its inhibition of growth at 10 µM is 23.9%.

Question: What about the GI50 [10] of the same compound?
Answer: The GI50 was 46.1 µM.

Question: What about the TGI [10] of the same compound?
Answer: The TGI was over 100 µM.

Question: What about the CC50 [10, 11] of the same compound?
Answer: The CC50 was over 100 µM.

Question: And the inhibition of growth at 10 µM (UO-31)?
Answer: Its inhibition of growth at 10 µM is 63%.

Question: What about the inhibition of growth at 10 µM (IGROV-1) of the same compound?
Answer: Its inhibition of growth at 10 µM is under 10%.
